The source of these data is ChEMBL document CHEMBL4145615, “Indolyl Azaspiroketal Mannich Bases Are Potent Antimycobacterial Agents with Selective Membrane Permeabilizing Effects and in Vivo Activity” (J Med Chem, 2018).

Values after ≈ are worked out from the molar mass of the structure shown.

The nature of data set [1]: Drug uptake in lung of Mycobacterium tuberculosis H37Rv infected BALB/c mouse at 100 mg/kg administered 6 days per week for 4 weeks via oral gavage. Type of data set: ADME, organism-based. Particulars: in vivo, read-out: Drug uptake.
Data set [2] can be described thus: Ratio of drug level in CD1 mouse lung to plasma at 25 mg/kg, po administered as single dose measured at 5 hrs post dose by LC/MS-MS analysis. Type of data set: ADME, organism-based. Summed up:
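Blood taken at 30 min, 1, 3, 5 h and plasma separated by centrifugation. Lungs taken at 5 h and homogenized in ~5 volumes PBS. Levels measured by LC/MS-MS after acetonitrile/methanol protein precipitation with verapamil internal standard. AUC and Cmax calculated from mean concentrations.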

Data set [3] deals with Mus musculus. Briefly: Acute toxicity in BALB/c mouse at 100 mg/kg administered via oral gavage for 3 days measured over 7 days. Type of data set: organism-based. The conditions noted are these: in vivo, 168 h. Summed up:
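BALB/c mice, 3 per group, oral gavage at 100 mg/kg in 200 μL of equal volumes PEG400 and 5% glucose. Dosed on three consecutive days, then monitored 7 days. Euthanized by CO2 and examined for gross pathological changes.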

Data set [4] in a line: Drug uptake in lungs of CD1 mouse at 25 mg/kg, po administered as single dose measured at 5 hrs post dose by LC/MS-MS analysis. Type of data set: ADME, organism-based. Particulars: lung, read-out: Drug uptake. In outline:
(§1)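 Uninfected CD-1 mice (n=2 per compound), single oral dose 25 mg/kg as a solution in 5% DMA/65% PEG300/30% D5W. Blood taken at 30 min, 1, 3, 5 h and plasma separated by centrifugation. Lungs taken at 5 h and homogenized in ~5 volumes PBS. Levels measured by LC/MS-MS after acetonitrile/methanol protein precipitation with verapamil internal standard. AUC and Cmax calculated from mean concentrations.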

The test system of data set [5] is Mycobacterium tuberculosis. Briefly: Antimycobacterial activity against Mycobacterium tuberculosis H37Rv ATCC 27294 after 7 days by broth dilution method. The class given is functional. The conditions noted are these: H37Rv ATCC 27294, 168 h. For orientation: In broth dilution the organism is exposed to a series of concentrations in liquid medium.
For data set [6], the system named is Mus musculus. Briefly: AUC in CD1 mouse at 25 mg/kg, po administered as single dose by LC/MS-MS analysis. The conditions noted are these: in vivo. The class given is ADME, organism-based. Summed up:
as §1

Data set [7] in a line: Plasma concentration in CD1 mouse at 25 mg/kg, po administered as single dose measured at 5 hrs post dose by LC/MS-MS analysis. The class given is ADME, organism-based. In outline: as §1
Data set [8] concerns Mus musculus. Put plainly: Toxicity in CD1 mouse at 25 mg/kg, po administered as single dose by LC/MS-MS analysis. Type of data set: organism-based. The conditions noted are these: in vivo. In outline:
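Uninfected CD-1 mice (n=2 per compound) received a single oral 25 mg/kg dose as a solution in 5% DMA/65% PEG300/30% D5W. Tail-bleed blood was taken at 30 min, 1, 3 and 5 h and spun to plasma. Lungs were taken at 5 h and homogenized in about 5 volumes of PBS. Samples were acetonitrile/methanol-precipitated with verapamil internal standard and quantified by LC-MS/MS against standard curves in drug-free CD1 plasma.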

The nature of data set [9]: Half life in rat liver microsomes at 1 uM preincubated for 5 mins followed by NADPH addition measure up to 45 mins by LC-MS analysis. The class given is ADME, microsome. Particulars: 0.75 h. Summed up: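 Male rat liver microsomes, incubated 45 min at 37°C. Half-life reported as mean ± SD.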
A general note: Liver microsomes are a subcellular fraction often used to study metabolism.

Data set [10] can be described thus: Cmax in CD1 mouse at 25 mg/kg, po administered as single dose by LC/MS-MS analysis. The class given is ADME, organism-based. The arrangement: dose 25 mg/kg, route oral. The conditions noted are these: in vivo. In outline:
as §1

Data set [11] is described as follows: Hemolytic activity against human RBC after 1 hr. The class given is ADME, cell-based, Erythrocyte. Particulars: red blood cells (erythrocytes). Summed up:
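Human red blood cells were exposed to the test compound at a range of concentrations in phosphate-buffered saline for 1 h at 37°C. Hemolysis was referenced to 2% Triton X-100, taken as 100% hemolysis. The value reported is the concentration that lyses 50% of RBCs.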

Data set [12] deals with Mycobacterium tuberculosis. Briefly: Loebicidal activity against nutrient-starved nongrowing Mycobacterium tuberculosis H37Rv ATCC 27294 assessed as 1000 fold reduction in CFU after 7 days. The class given is functional. In outline:
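Mtb H37Rv nutrient-starved, non-growing bacilli prepared from a roller-bottle culture. 1 mL at OD600 = 0.05 exposed to a range of concentrations for 7 days at 37°C, 80 rpm. CFU counted on 7H10 agar. LCC99.9 is the 1000-fold reduction versus drug-free inoculum at time zero.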

The test system of data set [13] is Vero C1008. Briefly: Cytotoxicity against African green monkey Vero E6 cells assessed as cell growth inhibition after 48 hrs by celltitre 96 aqueous one-based assay. Particulars: Chlorocebus sabaeus, Vero C1008, 48 h.
The subject of data set [14] is Lipid bilayer.
In data set [15] the test system is Mycobacterium tuberculosis. Put plainly: Bactericidal activity against Mycobacterium tuberculosis H37Rv ATCC 27294 assessed as 1000 fold reduction in CFU after 7 days. Type of data set: functional. The conditions noted are these: H37Rv ATCC 27294, 168 h, read-out: MBC99.9. Summed up: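 BCG ran 5 days at 37°C, 110 rpm; H37Rv ran 7 days at 37°C, 80 rpm. CFU counted on 7H10 agar. MBC99.9 is the 1000-fold CFU reduction versus inoculum at time zero. Average of 2 or more determinations.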

Data set [16] relates to Mycobacterium tuberculosis. Put plainly: Bactericidal activity against Mycobacterium tuberculosis H37Rv ATCC 27294 after 5 days. The class given is functional. The conditions noted are these: H37Rv ATCC 27294, 120 h, read-out: MBC99.9.

As usually defined, the Kp is tissue or fluid exposure divided by exposure in the circulation. Usually MIC50 stands for the lowest concentration that inhibits either 50% of growth or 50% of the strains tested, depending on the study. In general, MIC90 refers to an inhibitory concentration at the 90% level, which refers to growth in some studies and to a panel of isolates in others. The AUC is the area under the concentration-time curve, a measure of exposure. In general, Cmax refers to the maximum level reached in the sampled fluid or tissue. A word on the HC50: it is the concentration that lyses half of the red blood cells. Consider `CCCCCCCCn1cc(CN2CCC3(CC2)OCCO3)c2ccc(OC)cc21`, for which the concentration in data set [1] is 1000 nM. Moreover, the Kp at 5 h in [2] was determined as 14.2. For the same compound, the Activity result in data set [3] and in [8] was “Non-Toxic” in each case. The concentration at 5 h came out at 468 ng/g in data set [4] and 33 ng/mL in data set [7]. Moreover, the MIC50 in data set [5] came out at 1.2 µM (≈ 0.498 µg/mL). The MIC90 in [5] came out at 2.3 µM (≈ 0.954 µg/mL). This compound returned an exposure (AUC) in data set [6] of 173 ng·h/mL. Moreover, the t1/2 in [9] came to 17.4 min. For the same compound, the Cmax in data set [10] is 42 ng/mL. Further, in data set [11], the HC50 at 1 h came out at 75 µM.
For orientation: IC50 means the point on the concentration scale where inhibition reaches its midpoint. The term ΔTm denotes the change in melting temperature against a reference sample. With `CCCCCCCCn1cc(CN2CCC3(CC2)OCCCO3)c2ccc(OC)cc21`, in data set [12], the LCC99 came out at 18 µM. Also, the IC50 in data set [13] came to 29 µM. Besides, the concentration in [1] is 3000 nM. The ΔTm in [14] was 4 °C. Besides, the Activity result in data set [3] and in [8] was “Non-Toxic” throughout. For the same compound, the MIC50 in data set [5] came out at 0.44 µM (≈ 0.189 µg/mL). Further, the MIC90 in data set [5] was 0.76 µM (≈ 0.326 µg/mL). Moreover, the MBC in [15] and in data set [16] was 3.2 µM (≈ 1.37 µg/mL) in each case. Moreover, the AUC in [6] stood at 282 ng·h/mL. The concentration at 5 h in [7] worked out at 58.5 ng/mL. This compound also returned a t1/2 in data set [9] of 27.7 min. Moreover, the peak level in [10] (Cmax) was 64.8 ng/mL. This compound also came in with an HC50 at 1 h in data set [11] of 64 µM.
Turning to `CCCCCCCCn1cc(CN2CCC3(CC2)OCCCS3)c2ccc(OC)cc21`, the LCC99.9 in data set [12] was less than 18 µM. The IC50 in [13] stood at 39 µM. Also, the Kp at 5 h in data set [2] came out at 28.9. Besides, the ΔTm in data set [14] came to 4 °C. Further, the concentration at 5 h in data set [4] was found to be 1600 ng/g; in data set [7], 55.2 ng/mL. In [5], this compound had an MIC50 of 0.5 µM (≈ 0.222 µg/mL). In addition, the MIC90 in data set [5] was 0.8 µM (≈ 0.356 µg/mL). For the same compound, the MBC in data set [15] and in [16] was 3.2 µM (≈ 1.42 µg/mL) each time. In data set [6], this compound returned an AUC of 224 ng·h/mL. Also, the Activity result in [8] is on record as “Non-Toxic”. This compound also showed a t1/2 in data set [9] of 32.9 min. Further, the concentration in [10] peaked (Cmax) at 60.6 ng/mL. In data set [11], the HC50 at 1 h is more than 300 µM.
